In the library only some 1.5% were active in any assay of this set; here they are far more common.
C8 TRAIL sens – sensitizes caspase-8 expressing cells to TRAIL. NB7+C8 cells + TRAIL, ATPlite viability luminescence. AID 624354. actives 1% (n = 360,000). inhibition (viability loss, TRAIL sensitization), % at 10 µM;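 active = compounds causing at least 50% loss of cell viability in the single-dose screen, relative to plate controls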
FLuc act counter – firefly luciferase counter-screen for stimulation assays; P08659; ATPlite luciferase biochemical, luminescence, 10 min; 0 = ATP-free wells, 1 = DMSO control; activation factor at 10 µM; 200,000 tested, under 10 active; AID 1027;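 active = luciferase activation factor, scaled between plate controls, of at least 2 with compound at 10 µM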
Target sequence (P08659 whole entry, looked up): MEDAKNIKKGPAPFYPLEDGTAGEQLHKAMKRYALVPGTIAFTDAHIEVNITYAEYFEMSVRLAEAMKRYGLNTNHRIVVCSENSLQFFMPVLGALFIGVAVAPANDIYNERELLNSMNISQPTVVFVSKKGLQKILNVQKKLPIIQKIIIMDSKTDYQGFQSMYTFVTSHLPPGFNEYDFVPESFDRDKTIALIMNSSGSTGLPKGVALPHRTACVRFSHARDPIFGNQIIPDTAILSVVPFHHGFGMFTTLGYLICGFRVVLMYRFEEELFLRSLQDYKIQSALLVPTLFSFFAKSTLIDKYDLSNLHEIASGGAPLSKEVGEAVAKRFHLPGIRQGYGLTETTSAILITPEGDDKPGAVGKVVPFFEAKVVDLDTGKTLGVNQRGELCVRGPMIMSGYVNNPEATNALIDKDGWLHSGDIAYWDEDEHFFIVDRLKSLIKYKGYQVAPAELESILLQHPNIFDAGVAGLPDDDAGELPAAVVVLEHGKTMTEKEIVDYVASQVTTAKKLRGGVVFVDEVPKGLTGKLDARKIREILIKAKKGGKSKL
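System: luciferase plus luciferin reagent, cell-free; medium: PBS as buffer for the ATP substrate; dosing: test compounds dosed from 2 mM stocks in 100% DMSO; timing: 10 min post-reagent at room temperature; measured by: luminescence measurement of luciferase light output; evaluation: luciferase activation, seen as luminescence increase over controls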
PPC-1+TRAIL kill – kills PPC-1 cancer cells in the presence of TRAIL | cell killing (% activity), % at 4 µM or 5 µM | actives 0.41% (n = 220,000) | PPC-1 cells + TRAIL, ATPLite viability luminescence;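 active = cell killing above 50% in the first pass at 4 µM, then a duplicate retest at 5 µM averaging 50% or more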;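 also: plate controls were cells with TRAIL plus DMSO for no effect and medium-only wells lacking cells for full effect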
FLuc inhib CS – Photinus pyralis luciferase inhibition counter-screen. ATPLite firefly luciferase biochemical luminescence, 10 min. inhibition, % at 10 µM. actives 1.5% (n = 200,000);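 active = inhibition above about 50% when tested at 10 µM, limit read from the data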
* marks the source's active call; other numbers are inactive results; . = not tested or not shown.

SMILES	C8 TRAIL sens	FLuc act counter	PPC-1+TRAIL kill	FLuc inhib CS
Nc1ccc2nc(-c3ccccc3)[nH]c2c1	26	0.4	38	57*
Cc1nc(NCCc2ccccc2F)c(C#N)c(C)c1[N+](=O)[O-]	-7	1.1	-1	-8
C/C(=N\NC(=O)Cc1csc(N2CCOCC2)n1)c1ccc(Cl)c(Cl)c1	-15	0.9	12	7
Clc1ccc(CSc2nnc(-c3ccc4c(c3)OCO4)o2)cc1	14	1	19	-3
Cc1ccc(-c2nc3cc(NC(=O)C(C)C)ccc3o2)cc1	46	0.6	36	42
Cc1ccc(NC(=O)c2ccccc2OCC(=O)c2ccccc2)cc1	-8	1	-4	5
Cn1cccc1/C=C1\CCc2ccccc2C1=O	61*	0.3	8	70*
CCOc1ccc(N=C2NN=C(c3cc(C)n(CC4CCCO4)c3C)CS2)cc1 (configuration not stated)	-15	1	-3	2
CCc1sc(C(=O)NNC(=O)c2cncc(Br)c2)cc1C	-20	.	.	.
CNCCNC[C@H](Cc1cccc2ccccc12)NCCc1ccccc1	-10	.	.	.
CNC(=O)c1[nH]cnc1C(=O)Nc1ccc(Cl)cc1	-7	.	2	.
Cc1cccc(/C(N)=N/OC(=O)c2ccoc2C)c1	91*	.	.	.
CCCc1cc(=O)oc2c3c(c4c(c12)OC(C)(C)C=C4)OC(C)C(C)C3O (configuration not stated)	78*	.	-18	.
Cc1ccc(/C=N\NC(=O)c2csnn2)cc1	12	0.3	19	66*
Cc1ccc(-c2n[nH]c(=S)c3ccccc23)cc1S(=O)(=O)NCC1CCCO1 (configuration not stated)	-7	.	.	.
COC(=O)CSc1nnc(NC(=O)c2ccc3c(c2)OCO3)s1	77*	.	.	.
Cc1nc2nc(C)c(NS(=O)(=O)c3ccc(C4CCCCC4)cc3)c(=O)n2[nH]1	-5	.	.	.
COc1cc(/C=C2\COC/C(=C\c3cc(OC)c(OC)c(OC)c3)C2=O)cc(OC)c1OC	72*	.	41	.
COc1ccc(C(=O)Nn2c(SCC(=O)NCC3CCCO3)nc3ccccc3c2=O)cc1 (configuration not stated)	46	0.2	47	82*
Cc1ccc(C(=O)O/N=C(\N)c2ccccn2)c(C)c1	94*	.	.	.
COc1cc(/C=N/Nc2nc(N3CCCC3)nc(N3CCCC3)n2)ccc1O	1	1	29	-2
C=C(C)CSc1nnc2n(C)c(=O)c3c4c(sc3n12)CCC4	55*	1	0	-4
COc1ccc(S(=O)(=O)N2CCCCCC2)cc1N	-1	1	19	-4
O=C(Nc1ccc2oc(-c3ccccc3F)nc2c1)c1ncn[nH]1	27	0.5	33	53*
CCOc1ccc(C(=O)NNC(=O)CN2C(=O)NC3(CCCC3)C2=O)cc1	-17	.	.	.
SMILES	C8 TRAIL sens	FLuc act counter	PPC-1+TRAIL kill	FLuc inhib CS
O=C(NCc1ccco1)Nc1cccc([N+](=O)[O-])c1	0	.	7	.
Cc1ccccc1/C=C\c1nc2ccccc2c(=O)[nH]1	35	0.4	32	56*
Cc1ccc(S(=O)(=O)N2CCC(C(=O)NCC(C)(C)N3CCOCC3)CC2)c(C)c1	6	.	.	.
CC(=O)Nc1ccc(C)cc1	-2	.	.	.
CCOc1ccc(-c2cc(C(=O)N/N=C/c3cccnc3)c3ccccc3n2)cc1	74*	.	.	.
Nc1ccc2c(c1)C/C(=C/c1ccco1)C2=O	41	0.1	4	87*
COc1cc(NC(=S)N2CCCC(CO)C2)c(OC)cc1Cl (configuration not stated)	-11	1.1	12	-6
COc1cccc(-c2cc(C(=O)N3CCOCC3)no2)c1	-3	.	.	.
COc1ccc2nc3sc(C(=O)N4CCN(C)CC4)cc3cc2c1	12	1	1	3
CCOc1ccc(C(=O)NC2=NCCS2)cc1	.	0.5	29	52*
Cc1ccc(C(=O)/C=C2\NCC(C)NC2=O)cc1 (configuration not stated)	43	0.3	38	69*
COc1ccc(-c2cc(OC)c3ccccc3n2)cc1	2	1	-3	3
COn1c(SCc2ccc(C)cc2C)nc2ccccc2c1=O	58*	1.1	-13	-10
CCOC(=O)Cc1csc(NC(=S)NC(=O)c2ccc(C)cc2)n1	82*	0.2	27	80*
O=C(CCc1nc2ccccc2s1)OCc1ccccc1F	-3	1.1	-5	-6
Cc1ccnc2nc(C(=O)Nc3ccc4c(c3)OCO4)nn12	26	0.5	32	51*
O=[N+]([O-])c1c(Nc2ccccc2O)cc(Cl)c2nonc12	71*	.	.	.
NC(c1csc(NC(=O)Nc2ccc(OC(F)(F)F)cc2)n1)C1CCCCC1 (configuration not stated)	85*	.	.	.
CCOc1ccc(OCc2cccc(C(=O)N3CCCC3)c2)cc1	26	0.6	28	43
Fc1ccccc1-c1nc(-c2ccccc2)no1	6	0.4	25	60*
O=C(CSc1nnc(NC(=O)c2cccc(F)c2)s1)NCC1CCCO1 (configuration not stated)	36	.	.	.
COc1ccc(-n2nc3c(c2NC(=O)CCl)CSC3)cc1	10	.	.	.
Cc1ccc2sc(N(CCCN(C)C)C(=O)c3ccc(S(=O)(=O)N(C)Cc4ccccc4)cc3)nc2c1C	69*	.	.	.
CCOC(=O)c1sc2nc3c(SCC(=O)O)cc(C(=O)c4cc(F)ccc4O)cn3c(=O)c2c1C	28	0.5	11	51*
O=C(CSc1nnc(CNC(=O)c2ccccc2)o1)Nc1nccs1	-10	.	.	.
SMILES	C8 TRAIL sens	FLuc act counter	PPC-1+TRAIL kill	FLuc inhib CS
COc1ccccc1C=C1CCc2ccccc2C1=O	77*	.	.	.
CC(C)(C)OC(=O)NCCCC[C@H](NC(=O)c1nc[nH]c1C(=O)NC(c1ccccc1)c1ccccc1)C(=O)OC(C)(C)C	53*	1	5	-1
COc1ccc(/C=C2/Sc3ccc(C(=O)NCCN4CCCCCC4)cc3NC2=O)cc1	79*	.	.	.
CCCCNC(=O)C1(C)CCCCN1C(=O)c1cc(-c2ccccc2)cs1 (configuration not stated)	16	.	.	.
CC1CCc2c(sc(NC(=O)c3nc4ncccn4n3)c2C#N)C1 (configuration not stated)	2	.	8	.
C/C(=N\NC(N)=O)c1ccc(-n2ccnc2)cc1	-1	1.1	31	-7
COc1ccc2c(c1)CC/C(=C/c1ccco1)C2=O	50	0.2	18	81*
Cc1cccn2cc(-c3ccccc3)nc12	31	0.3	29	69*
Cc1cccn2cc(CNc3ccccc3)nc12	4	1	7	4
CCOC(=O)c1ccc(NC2=CC(=O)C(=O)c3ccccc32)cc1	94*	1	-3	-3
CCOc1ccc(-c2nc(CCl)cs2)cc1	14	0.3	24	70*
Cc1cc(NC(=O)c2cc3n(n2)C(C(F)(F)F)CC(c2ccco2)N3)no1 (configuration not stated)	60*	1	-9	0

Screens deposited in PubChem by Sanford-Burnham Center for Chemical Genomics.
